Experimental data published in ChEMBL document CHEMBL1926550, “Synthesis and antibacterial activity of naphthyridone derivatives containing mono/difluoro-methyloxime pyrrolidine scaffolds” (2012).
≈ marks a conversion by molar mass, not a printed value.

Key:
Assay type in all cases: functional
Enterococcus faecalis [1] = test: Antibacterial activity against Enterococcus faecalis 09-1 after 18 hrs by two fold serial dilution method; conditions: 09-1, 18 h
In short: (§1)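 Agar two-fold serial dilution in melted Mueller-Hinton agar, final concentrations 128 down to 0.008 μg/mL. Plates inoculated with 10⁴ cfu and incubated at 35 °C for 18 h. MIC taken as the lowest concentration giving no visible growth on the plate.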

Enterococcus faecium [2] = test: Antibacterial activity against Enterococcus faecium 09-3 after 18 hrs by two fold serial dilution method; conditions: 09-3, 18 h; in short: as §1
Escherichia coli [3] = test: Antibacterial activity against Escherichia coli 10-3 after 18 hrs by two fold serial dilution method; conditions: 10-3, 18 h; in short: as §1
[4] = test system: Staphylococcus epidermidis; test: Antibacterial activity against methicillin-resistant Staphylococcus epidermidis 10-2 after 18 hrs by two fold serial dilution method; conditions: 10-2, 18 h
In short: (§2)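 Agar two-fold serial dilution in melted Mueller-Hinton agar, 128 to 0.008 μg/mL. Plates inoculated with 10⁴ cfu, incubated 35 °C for 18 h. MIC taken as lowest concentration giving no visible growth on the plate.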

Pseudomonas aeruginosa [5] = test: Antibacterial activity against Pseudomonas aeruginosa 10-1 after 18 hrs by two fold serial dilution method; conditions: 10-1, 18 h; in short: as §1
Staphylococcus aureus [6] = test: Antibacterial activity against methicillin-resistant Staphylococcus aureus 10-4 after 18 hrs by two fold serial dilution method; conditions: 10-4, 18 h; in short: as §2
Pseudomonas aeruginosa [7] = test: Antibacterial activity against Pseudomonas aeruginosa 10-3 after 18 hrs by two fold serial dilution method; conditions: 10-3, 18 h; in short: as §1
Escherichia coli [8] = test: Antibacterial activity against Escherichia coli 09-1 after 18 hrs by two fold serial dilution method; conditions: 09-1, 18 h; in short: as §1
Klebsiella pneumoniae [9] = test: Antibacterial activity against Klebsiella pneumoniae 09-2 after 18 hrs by two fold serial dilution method; conditions: 09-2, 18 h; in short: as §1
[10] = test system: Staphylococcus epidermidis; test: Antibacterial activity against methicillin-sensitive Staphylococcus epidermidis 10-1 after 18 hrs by two fold serial dilution method; conditions: 10-1, 18 h; in short: as §1
Staphylococcus aureus [11] = test: Antibacterial activity against methicillin-sensitive Staphylococcus aureus 10-6 after 18 hrs by two fold serial dilution method; conditions: 10-6, 18 h; in short: as §1
Klebsiella pneumoniae [12] = test: Antibacterial activity against Klebsiella pneumoniae 10-3 after 18 hrs by two fold serial dilution method; conditions: 10-3, 18 h; in short: as §1
Enterococcus faecium [13] = test: Antibacterial activity against Enterococcus faecium 09-5 after 18 hrs by two fold serial dilution method; conditions: 09-5, 18 h; in short: as §1
Staphylococcus aureus [14] = test: Antibacterial activity against methicillin-sensitive Staphylococcus aureus 10-5 after 18 hrs by two fold serial dilution method; conditions: 10-5, 18 h; in short: as §1
Enterococcus faecium [15] = test: Antibacterial activity against Enterococcus faecium 09-6 after 18 hrs by two fold serial dilution method; conditions: 09-6, 18 h; in short: as §1
Enterococcus faecalis [16] = test: Antibacterial activity against Enterococcus faecalis 09-2 after 18 hrs by two fold serial dilution method; conditions: 09-2, 18 h; in short: as §1
Staphylococcus aureus [17] = test: Antibacterial activity against Staphylococcus aureus ATCC 25923 after 18 hrs by two fold serial dilution method; conditions: ATCC 25923, 18 h; in short: as §1
Enterococcus faecium [18] = test: Antibacterial activity against Enterococcus faecium 09-1 after 18 hrs by two fold serial dilution method; conditions: 09-1, 18 h; in short: as §1
Staphylococcus aureus [19] = test: Antibacterial activity against methicillin-sensitive Staphylococcus aureus 10-1 after 18 hrs by two fold serial dilution method; conditions: 10-1, 18 h; in short: as §1
Escherichia coli [20] = test: Antibacterial activity against Escherichia coli 09-2 after 18 hrs by two fold serial dilution method; conditions: 09-2, 18 h; in short: as §1
Staphylococcus aureus [21] = test: Antibacterial activity against methicillin-sensitive Staphylococcus aureus 10-2 after 18 hrs by two fold serial dilution method; conditions: 10-2, 18 h; in short: as §1
Staphylococcus aureus [22] = test: Antibacterial activity against methicillin-resistant Staphylococcus aureus 10-3 after 18 hrs by two fold serial dilution method; conditions: 10-3, 18 h; in short: as §2
Staphylococcus aureus [23] = test: Antibacterial activity against methicillin-resistant Staphylococcus aureus 10-1 after 18 hrs by two fold serial dilution method; conditions: 10-1, 18 h; in short: as §2
[24] = test system: Staphylococcus epidermidis; test: Antibacterial activity against methicillin-sensitive Staphylococcus epidermidis 10-2 after 18 hrs by two fold serial dilution method; conditions: 10-2, 18 h; in short: as §1
Pseudomonas aeruginosa [25] = test: Antibacterial activity against Pseudomonas aeruginosa 10-2 after 18 hrs by two fold serial dilution method; conditions: 10-2, 18 h; in short: as §1
Staphylococcus aureus [26] = test: Antibacterial activity against methicillin-resistant Staphylococcus aureus 10-2 after 18 hrs by two fold serial dilution method; conditions: 10-2, 18 h; in short: as §2
Escherichia coli [27] = test: Antibacterial activity against Escherichia coli 10-2 after 18 hrs by two fold serial dilution method; conditions: 10-2, 18 h; in short: as §1
Staphylococcus aureus [28] = test: Antibacterial activity against methicillin-sensitive Staphylococcus aureus 10-3 after 18 hrs by two fold serial dilution method; conditions: 10-3, 18 h; in short: as §1
Enterococcus faecium [29] = test: Antibacterial activity against Enterococcus faecium 09-4 after 18 hrs by two fold serial dilution method; conditions: 09-4, 18 h; in short: as §1
Escherichia coli [30] = test: Antibacterial activity against Escherichia coli 09-3 after 18 hrs by two fold serial dilution method; conditions: 09-3, 18 h; in short: as §1
Klebsiella pneumoniae [31] = test: Antibacterial activity against Klebsiella pneumoniae 10-1 after 18 hrs by two fold serial dilution method; conditions: 10-1, 18 h; in short: as §1
Enterococcus faecium [32] = test: Antibacterial activity against Enterococcus faecium 09-2 after 18 hrs by two fold serial dilution method; conditions: 09-2, 18 h; in short: as §1
Escherichia coli [33] = test: Antibacterial activity against Escherichia coli ATCC 25922 after 18 hrs by two fold serial dilution method; conditions: ATCC 25922, 18 h; in short: as §1
Streptococcus pneumoniae = test: Antibacterial activity against Streptococcus pneumoniae 10-1 after 18 hrs by two fold serial dilution method; conditions: 10-1, 18 h; in short: as §1
Escherichia coli [34] = test: Antibacterial activity against Escherichia coli 10-1 after 18 hrs by two fold serial dilution method; conditions: 10-1, 18 h; in short: as §1
Pseudomonas aeruginosa [35] = test: Antibacterial activity against Pseudomonas aeruginosa ATCC 27853 after 18 hrs by two fold serial dilution method; conditions: ATCC 27853, 18 h; in short: as §1
[36] = test system: Staphylococcus epidermidis; test: Antibacterial activity against methicillin-resistant Staphylococcus epidermidis 10-1 after 18 hrs by two fold serial dilution method; conditions: 10-1, 18 h; in short: as §2
Staphylococcus aureus [37] = test: Antibacterial activity against methicillin-sensitive Staphylococcus aureus 10-4 after 18 hrs by two fold serial dilution method; conditions: 10-4, 18 h; in short: as §1
Klebsiella pneumoniae [38] = test: Antibacterial activity against Klebsiella pneumoniae 10-3 infected KM mouse systemic infection model assessed as decrease in mouse mortality administered orally twice after 1 and 4 hrs post infection measured up to 7 days; conditions: 10-3, po
In short: (§3)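 Strains grown on MH agar at 35 °C for 18 h, suspended in gastric mucin. Male KM mice (19–21 g), groups of 10, infected intraperitoneally with 0.5 mL at 5–10× MLD. Four oral dose levels per drug at 1 and 4 h post infection. Mortality followed 7 days; ED50 with 95% confidence limits by Bliss method.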

[39] = test system: Staphylococcus epidermidis; test: Antibacterial activity against methicillin-resistant Staphylococcus epidermidis 10-4 infected KM mouse systemic infection model assessed as decrease in mouse mortality administered orally twice after 1 and 4 hrs post infection measured up to 7 days; conditions: 10-4, po; in short: as §3
Pseudomonas aeruginosa [40] = test: Antibacterial activity against Pseudomonas aeruginosa 10-1 infected KM mouse systemic infection model assessed as decrease in mouse mortality administered orally twice after 1 and 4 hrs post infection measured up to 7 days; conditions: 10-1, po; in short: as §3
Escherichia coli [41] = test: Antibacterial activity against Escherichia coli 10-2 infected KM mouse systemic infection model assessed as decrease in mouse mortality administered orally twice after 1 and 4 hrs post infection measured up to 7 days; conditions: 10-2, po; in short: as §3
Staphylococcus aureus [42] = test: Antibacterial activity against methicillin-resistant Staphylococcus aureus 10-2 infected KM mouse systemic infection model assessed as decrease in mouse mortality administered orally twice after 1 and 4 hrs post infection measured up to 7 days; conditions: 10-2, po; in short: as §3
[43] = test system: Staphylococcus epidermidis; test: Antibacterial activity against methicillin-resistant Staphylococcus epidermidis 10-4 after 18 hrs by two fold serial dilution method; conditions: 10-4, 18 h; in short: as §2

SMILES | MIC (Enterococcus faecalis [1]) [µg/mL] | MIC (Enterococcus faecium [2]) [µg/mL] | MIC [4] [µg/mL] | MIC (Pseudomonas aeruginosa [5]) [µg/mL] | MIC (Staphylococcus aureus [6]) [µg/mL] | MIC (Klebsiella pneumoniae [9]) [µg/mL] | MIC [10] [µg/mL] | MIC (Klebsiella pneumoniae [12]) [µg/mL] | MIC (Enterococcus faecium [13]) [µg/mL] | MIC (Staphylococcus aureus [14]) [µg/mL] | MIC (Enterococcus faecium [15]) [µg/mL] | MIC (Enterococcus faecalis [16]) [µg/mL] | MIC (Staphylococcus aureus [17]) [µg/mL] | MIC (Enterococcus faecium [18]) [µg/mL] | MIC (Staphylococcus aureus [19]) [µg/mL] | MIC (Staphylococcus aureus [21]) [µg/mL] | MIC (Staphylococcus aureus [22]) [µg/mL] | MIC (Staphylococcus aureus [23]) [µg/mL] | MIC [24] [µg/mL] | MIC (Pseudomonas aeruginosa [25]) [µg/mL] | further results
NCC1CN(c2nc3c(cc2F)c(=O)c(C(=O)O)cn3-c2ccc(F)cc2F)C/C1=N\OC(F)F (racemic) | 8 (≈ 16.1 µM) | 16 (≈ 32.2 µM) | 1 (≈ 2.01 µM) | 1 (≈ 2.01 µM) | 16 (≈ 32.2 µM) | 64 (≈ 129 µM) | 32 (≈ 64.3 µM) | 2 (≈ 4.02 µM) | 32 (≈ 64.3 µM) | 0.015 (≈ 0.0302 µM) | 0.125 (≈ 0.251 µM) | 16 (≈ 32.2 µM) | 0.008 (≈ 0.0161 µM) | 32 (≈ 64.3 µM) | 0.03 (≈ 0.0603 µM) | 1 (≈ 2.01 µM) | 16 (≈ 32.2 µM) | 16 (≈ 32.2 µM) | 64 (≈ 129 µM) | 128 (≈ 257 µM) | MIC (Escherichia coli [3]): 8 µg/mL (≈ 16.1 µM); MIC (Pseudomonas aeruginosa [7]): 8 µg/mL (≈ 16.1 µM); MIC (Escherichia coli [8]): 32 µg/mL (≈ 64.3 µM); MIC (Staphylococcus aureus [11]): 0.015 µg/mL (≈ 0.0302 µM); MIC (Escherichia coli [20]): > 128 µg/mL; MIC (Staphylococcus aureus [26]): 4 µg/mL (≈ 8.04 µM); MIC (Escherichia coli [27]): 4 µg/mL (≈ 8.04 µM); MIC (Staphylococcus aureus [28]): 0.015 µg/mL (≈ 0.0302 µM); MIC (Enterococcus faecium [29]): 0.125 µg/mL (≈ 0.251 µM); MIC (Escherichia coli [30]): 64 µg/mL (≈ 129 µM); MIC (Klebsiella pneumoniae [31]): 0.25 µg/mL (≈ 0.503 µM); MIC (Enterococcus faecium [32]): 32 µg/mL (≈ 64.3 µM); MIC (Escherichia coli [33]): 0.008 µg/mL (≈ 0.0161 µM); MIC (Streptococcus pneumoniae): 0.06 µg/mL (≈ 0.121 µM); MIC (Escherichia coli [34]): > 128 µg/mL; MIC (Pseudomonas aeruginosa [35]): 4 µg/mL (≈ 8.04 µM); MIC [36]: 2 µg/mL (≈ 4.02 µM); MIC (Staphylococcus aureus [37]): 0.008 µg/mL (≈ 0.0161 µM)
O=C(O)c1cn(C2CC2)c2cc(N3CCNCC3)c(F)cc2c1=O [CIPROFLOXACIN] | 64 (≈ 193 µM) | 128 (≈ 386 µM) | 8 (≈ 24.1 µM) | 0.06 (≈ 0.181 µM) | > 128 | 32 (≈ 96.6 µM) | 8 (≈ 24.1 µM) | 0.25 (≈ 0.754 µM) | 64 (≈ 193 µM) | 0.03 (≈ 0.0905 µM) | 0.5 (≈ 1.51 µM) | 64 (≈ 193 µM) | 0.25 (≈ 0.754 µM) | > 128 | 0.015 (≈ 0.0453 µM) | 64 (≈ 193 µM) | > 128 | > 128 | 64 (≈ 193 µM) | > 128 | ED50 (Klebsiella pneumoniae [38]): 87.5 mg/kg; ED50 [39]: 24.5 mg/kg; ED50 (Pseudomonas aeruginosa [40]): 111 mg/kg; MIC (Staphylococcus aureus [28]): 0.06 µg/mL (≈ 0.181 µM); MIC (Enterococcus faecium [29]): 0.5 µg/mL (≈ 1.51 µM); MIC (Escherichia coli [30]): 64 µg/mL (≈ 193 µM); MIC (Klebsiella pneumoniae [31]): 0.06 µg/mL (≈ 0.181 µM); MIC (Enterococcus faecium [32]): > 128 µg/mL; ED50 (Escherichia coli [41]): 4 mg/kg; MIC (Streptococcus pneumoniae): 0.03 µg/mL (≈ 0.0905 µM); ED50 (Staphylococcus aureus [42]): 15.9 mg/kg; MIC [43]: 8 µg/mL (≈ 24.1 µM); MIC [36]: 16 µg/mL (≈ 48.3 µM); MIC (Staphylococcus aureus [37]): 0.06 µg/mL (≈ 0.181 µM)
